High-throughput results as filed in PubChem.
Shown is part of a subset that was picked to be rich in hits.
CHOP UPR activ: activators of apoptotic CHOP UPR arm, primary screen, cell-based, CHO-CHOP luciferase reporter, luminescence, uHTS; UPR activation; percent of tunicamycin response over DMSO baseline; 330,000 compounds, 0.34% hits; activation, % at 10 µM;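 active means at 10 µM dose, activation of 40% or more, normalized to positive control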;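 further: 100% = tunicamycin at 10 µg/mL and 0% = DMSO alone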
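Test system: CHO-CHOP cells, stable luciferase reporter of PERK-eIF2a-CHOP signalling | Quantity: 500 CHO-CHOP cells per well | Buffer or medium: F12 plus 10% serum | Compound dosing: 10 µM single point, 0.5% DMSO | Schedule: 6 h compound treatment, 37 °C | Signal: Luciferase luminescence | Control set: Tunicamycin high control, DMSO low control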
FXN GAA850 act: FXN promoter activators, primary screen, cell-based, luciferase luminescence, HEK293 lucGAA850; HEK293 lucGAA850 FXN promoter luciferase reporter, 24 h; percent of 10 µM SAHA response; activation, % at 6 µM; 360,000 compounds, 0.56% hits;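 active means activation above the average of all compounds screened plus 3 SD, cutoff fixed separately per campaign, cut at about 7.5% in these data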;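 further: 0% = DMSO wells and 100% = 10 µM SAHA wells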
CHOP inh: inhibitors of CHOP promoter induction, primary screen, cell-based, unfolded protein response, luciferase reporter. CHO-K1 CHOP-promoter luciferase, tunicamycin-induced, 15-18 h. inhibition, % at 10 µM. 220,000 compounds, 3.8% hits. AID 2732, 2010;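 active means compounds that reduced the stress-induced luciferase reporter signal by more than about 70% of percent inhibition, limit read from the data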;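 further: 0% = tunicamycin plus vehicle and 100% = wells without tunicamycin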
XBP1 UPR activ: activators of adaptive XBP1 UPR arm, primary screen, cell-based, CHO-XBP1 luciferase reporter, luminescence, uHTS; IRE1-XBP1 UPR activation; percent of tunicamycin response, DMSO as zero; 330,000 compounds, 0.33% hits; AID 463104, 2010; activation, % at 20 µM;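 active means versus positive control, 20 µM dose yields 30% or more activation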;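 further: 100% = tunicamycin at 10 µg/mL and 0% = DMSO only wells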
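Signal: luciferase luminescence; Assay system: CHO-XBP1 luciferase reporter cells; Amount: one thousand reporter cells per well; Dosing: 20 µM single concentration, DMSO 1%; Benchmarks: high control tunicamycin 10 µg/mL final, low control DMSO vehicle only; Schedule: 6 h compound exposure at 37 °C, 5% CO2; Evaluation: percent activation relative to tunicamycin reference.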
CHOP inh conf: retest of CHOP induction inhibitors, confirmation, cell-based; shares compounds with CHOP inh; CHO-CHOP promoter luciferase reporter, tunicamycin-induced, luminescence; inhibition, % at 10 µM; 2,100 compounds, 45% hits; AID 504437, 2011;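 active means mean of three repeat readings of reporter signal inhibition above a set limit, cut at about 70% in these data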;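 further: 0% = tunicamycin plus vehicle and 100% = wells lacking tunicamycin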
* hit, by the source's call; nt = no result given.

SMILES | CHOP UPR activ | FXN GAA850 act | CHOP inh | XBP1 UPR activ | CHOP inh conf
Cn1c2ccccc2c(=O)c2c(=O)n(C3CCCCC3)c(-c3cccs3)nc21 | -1 | -4 | 97* | 17 | 42
O=C(N/N=C/c1c[nH]c2ccccc12)c1cc(-c2ccc(-c3ccccc3)cc2)n[nH]1 | 29 | -1 | 109* | 4 | 40
O=C(NCc1ccc(F)cc1)c1cc(C2CCCCN2C(=O)CCCc2ccccc2)on1 (configuration not stated) | nt | 1 | nt | nt | nt
N#CC(C#N)=C1C=CC=CN1/C(=C\c1ccccc1Cl)C(=O)c1ccccc1 | nt | 4 | 107* | nt | 125*
CCc1ccc(S(=O)(=O)/N=C2\C=CC(=O)c3ccccc32)cc1 | 14 | nt | -30 | 18 | nt
COc1cc2c(cc1OC)C(c1ccccc1)N(C(=O)CCl)CC2 (configuration not stated) | -3 | -9 | 111* | -7 | 117*
OC1(c2ccc(Br)cc2)CCNCC1 | 0 | 1 | 101* | 1 | 25
O=C(COC(=O)c1ccc2c(c1)OCCO2)NCc1ccc(Cl)cc1 | nt | 0 | nt | nt | nt
CCc1ccc(S(=O)(=O)/N=C2/C=C(Sc3ncn[nH]3)C(=O)c3ccccc32)cc1 | nt | -14 | 108* | nt | -141
O=C(COc1ccc(Cl)cc1)Nc1ccccc1C(=O)NCc1ccco1 | 6 | 3 | 97* | 4 | -8
Cc1cc(OCC(=O)OCC(=O)N2CCCCC2)ccc1Cl | nt | -1 | nt | nt | nt
CCN(CC)c1ccc2cc(/C(N)=N/NC(=O)c3cccs3)c(=O)oc2c1 | 27 | nt | 102* | 93* | -5
Cc1cccc2c1N(CCOc1ccc(C(C)(C)C)cc1)C(=O)C2=O | 2 | 2 | 100* | 3 | 1
Cc1ccc(-c2csc(Cc3nc(-c4cc5ccccc5oc4=O)cs3)n2)cc1 | 3 | -1 | 30 | -2 | nt
CCNc1nc(Oc2c(Cl)cccc2Cl)cc(C(F)(F)F)n1 | -1 | 0 | 98* | -1 | 102*
CCNC(=O)C1(C)CCN(C(=O)c2ccc(C(F)(F)F)cc2)C1 (configuration not stated) | nt | 1 | nt | nt | nt
CC(/C=C1\SC(=O)N(CC(=O)Nc2ccc(O)cc2)C1=O)=C\c1ccccc1 | 0 | -4 | 96* | 3 | -43
CC(C)(C)c1nc2c(C#N)c(-c3ccc(Cl)cc3)ccn2n1 | 4 | 3 | 101* | 6 | 21
O=C(CCNC(=O)N1CC(=O)Nc2ccccc21)NCc1cccc(C(F)(F)F)c1 | nt | -1 | nt | nt | nt
CCCNC(=O)C1(C)CCN(Cc2cc(-c3ccccc3)on2)C1 (configuration not stated) | nt | 0 | nt | nt | nt
CCN1CCN(Cc2ccc(NC(=O)c3cc(NC(=O)c4cncc(-c5ccc(C#N)cc5)c4)cc(OC)c3)cc2C(F)(F)F)CC1 | 3 | 1 | 107* | -9 | 60
Cc1ccccc1OCCn1cc(/C=C(\C#N)C(=O)NCc2ccco2)c2ccccc21 | -4 | 1 | 39 | -5 | nt
O=C(Nc1cc(Cl)cc2c1-c1ccc(Cl)cc1C2O)C(Cl)Cl (configuration not stated) | nt | 0 | nt | nt | nt
CCc1ccc(-n2c(=S)sc3c(=O)n(-c4ccccc4)c(SCC(=O)O)nc32)cc1 | 1 | 1 | nt | 3 | nt
CC(C)c1cccc(-c2csc(C(C)(O)c3ccncc3)n2)c1 (configuration not stated) | nt | -2 | nt | nt | nt
SMILES | CHOP UPR activ | FXN GAA850 act | CHOP inh | XBP1 UPR activ | CHOP inh conf
CCOC(=O)c1ccc(S(=O)(=O)N2CCC(C(=O)NCC3COc4ccccc4O3)CC2)cc1 (configuration not stated) | nt | -1 | nt | nt | nt
Cn1ncc(Cl)c1C(=O)Nc1cccc(Cl)c1 | -1 | 0 | 1 | 0 | nt
CC(C)=NOc1cc(NC(=O)CCl)cc([N+](=O)[O-])c1 | -7 | -6 | 111* | -5 | 110*
CC(/C=N/n1c(C2CCCCC2)n[nH]c1=S)=C\c1ccccc1 | -2 | 5 | 107* | 2 | 102*
COC(=O)CN1C(=S)N(Cc2ccccc2)C(=O)C1CC(=O)Nc1ccc(Br)cc1 (configuration not stated) | 0 | -4 | 102* | -2 | 98*
COCCNC(=O)C1(C)CCCN(C(=O)c2ccc(N(C)C)cc2)C1 (configuration not stated) | nt | -1 | nt | nt | nt
